Results from ChEMBL document CHEMBL4613283, “Synthesis, Antiproliferative Effect, and Topoisomerase II Inhibitory Activity of 3-Methyl-2-phenyl-1H-indoles” (2020).
Active and inactive are the calls of the source. No cut-off for these calls is given here.

Key:
[1] = target: DNA topoisomerase 2-alpha (Homo sapiens) (UniProt P11388); test: Inhibition of recombinant human topoisomerase 2 alpha-mediated relaxation of supercoiled pBR322 DNA at 100 uM incubated for 30 mins by ethidium bromide staining based agarose gel electrophoresis method
Sequence of DNA topoisomerase 2-alpha (Homo sapiens) (P11388 whole entry): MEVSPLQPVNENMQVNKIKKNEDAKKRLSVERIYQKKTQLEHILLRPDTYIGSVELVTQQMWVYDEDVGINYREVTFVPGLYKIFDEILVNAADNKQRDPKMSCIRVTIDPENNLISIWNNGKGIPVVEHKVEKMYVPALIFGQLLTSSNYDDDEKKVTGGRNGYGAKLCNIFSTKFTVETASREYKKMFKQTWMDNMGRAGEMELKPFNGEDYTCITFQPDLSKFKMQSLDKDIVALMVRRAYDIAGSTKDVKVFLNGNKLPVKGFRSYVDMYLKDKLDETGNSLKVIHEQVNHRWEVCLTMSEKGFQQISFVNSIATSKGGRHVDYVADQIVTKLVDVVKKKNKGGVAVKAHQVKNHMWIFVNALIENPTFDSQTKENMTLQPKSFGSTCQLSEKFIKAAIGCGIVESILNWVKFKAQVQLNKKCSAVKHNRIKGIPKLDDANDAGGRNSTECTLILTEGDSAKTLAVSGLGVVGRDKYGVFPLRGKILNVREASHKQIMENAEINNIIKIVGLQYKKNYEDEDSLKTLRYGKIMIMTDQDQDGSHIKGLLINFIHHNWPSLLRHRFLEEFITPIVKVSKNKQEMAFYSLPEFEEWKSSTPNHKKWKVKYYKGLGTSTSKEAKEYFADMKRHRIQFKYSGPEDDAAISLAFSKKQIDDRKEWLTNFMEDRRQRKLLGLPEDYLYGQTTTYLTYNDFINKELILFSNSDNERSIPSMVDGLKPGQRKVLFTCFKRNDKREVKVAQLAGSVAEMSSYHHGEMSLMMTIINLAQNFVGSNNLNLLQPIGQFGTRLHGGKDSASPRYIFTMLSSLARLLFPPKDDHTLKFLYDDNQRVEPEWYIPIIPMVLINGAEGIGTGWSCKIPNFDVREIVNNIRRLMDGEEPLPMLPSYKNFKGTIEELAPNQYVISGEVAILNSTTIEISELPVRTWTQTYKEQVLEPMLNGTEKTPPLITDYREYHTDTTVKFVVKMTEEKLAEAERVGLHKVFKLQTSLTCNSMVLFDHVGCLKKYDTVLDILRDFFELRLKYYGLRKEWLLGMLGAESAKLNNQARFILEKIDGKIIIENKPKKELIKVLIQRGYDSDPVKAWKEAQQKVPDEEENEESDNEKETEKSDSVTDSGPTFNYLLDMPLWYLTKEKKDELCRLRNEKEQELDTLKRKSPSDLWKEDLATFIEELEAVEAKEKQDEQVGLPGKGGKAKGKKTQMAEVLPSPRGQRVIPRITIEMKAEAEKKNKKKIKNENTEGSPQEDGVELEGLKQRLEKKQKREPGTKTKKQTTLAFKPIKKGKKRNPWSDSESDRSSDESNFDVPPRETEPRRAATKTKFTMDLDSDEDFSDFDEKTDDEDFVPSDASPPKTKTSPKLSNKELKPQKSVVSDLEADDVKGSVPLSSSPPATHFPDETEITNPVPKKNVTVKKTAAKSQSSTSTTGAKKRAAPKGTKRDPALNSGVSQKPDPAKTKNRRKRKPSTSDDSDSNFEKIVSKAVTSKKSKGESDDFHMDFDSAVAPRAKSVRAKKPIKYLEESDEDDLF
Method in brief: (§1)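 Supercoiled pBR322 plasmid incubated with human recombinant topoisomerase II without or with compound at 100 μM, or at 25 and 50 μM; m-AMSA 20 μM as reference; relaxation inhibition judged from electrophoretic pattern of supercoiled DNA versus relaxed topoisomers.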

[2] = test system: MSTO-211H; test: Growth inhibition of human MSTO-211H cells incubated for 72 hrs by trypan blue assay; format: functional
Method in brief: (§2)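 HeLa, A2780 and MSTO-211H human tumor cells; GI50 taken as the concentration (μM) inhibiting growth of 50% of cells relative to an untreated control culture; mean ± SD of at least three independent experiments.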

[3] = test system: A2780; test: Induction of apoptosis in human A2780 cells assessed as polarization of mitochondrial membrane potential at 10 uM incubated for 28 hrs by JC-1 staining based flow cytometry (reference value: 96.1 %); format: functional
Method in brief: (§3)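 A2780 cells exposed 28 h to increasing concentrations versus untreated control, stained with JC-1 and analysed by flow cytometry; mitochondrial potential read as red aggregate versus green monomer fluorescence; percentages of cells with polarized and depolarized mitochondria reported.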

[4] = test system: A2780; test: Induction of apoptosis in human A2780 cells assessed as depolarization of mitochondrial membrane potential at 50 uM incubated for 28 hrs by JC-1 staining based flow cytometry (reference value: 3.8 %); format: functional; method in brief: as §3
[5] = target: DNA topoisomerase 2-alpha (Homo sapiens) (UniProt P11388); test: Inhibition of recombinant human topoisomerase 2 alpha-mediated relaxation of supercoiled pBR322 DNA at 50 uM incubated for 30 mins by ethidium bromide staining based agarose gel electrophoresis method; method in brief: as §1
[6] = target: DNA topoisomerase 2-alpha (Homo sapiens) (UniProt P11388); test: Inhibition of recombinant human topoisomerase 2 alpha-mediated relaxation of supercoiled pBR322 DNA at 25 uM incubated for 30 mins by ethidium bromide staining based agarose gel electrophoresis method; method in brief: as §1
[7] = test system: A2780; test: Induction of apoptosis in human A2780 cells assessed as depolarization of mitochondrial membrane potential at 10 uM incubated for 28 hrs by JC-1 staining based flow cytometry (reference value: 3.8 %); format: functional; method in brief: as §3
[8] = test system: A2780; test: Growth inhibition of human A2780 cells incubated for 72 hrs by trypan blue assay; format: functional; details: A2780, 72 h; method in brief: as §2
[9] = test system: A2780; test: Induction of apoptosis in human A2780 cells assessed as decrease of mitochondrial membrane potential incubated for 28 hrs by JC-1 staining based flow cytometry
[10] = test system: A2780; test: Induction of apoptosis in human A2780 cells assessed as polarization of mitochondrial membrane potential at 50 uM incubated for 28 hrs by JC-1 staining based flow cytometry (reference value: 96.1 %); format: functional; method in brief: as §3
[11] = test system: HeLa; test: Growth inhibition of human HeLa cells incubated for 72 hrs by trypan blue assay; format: functional; method in brief: as §2
[12] = test system: A2780; test: Induction of apoptosis in human A2780 cells assessed as increase in sub-G0 accumulation at 50 uM incubated for 28 hrs by propidium iodide staining based flow cytometry relative to control; format: functional
Method in brief: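 A2780 cells treated 28 h at 10 and 50 μM alongside untreated control, stained with propidium iodide, DNA content per cell measured by flow cytometry; apoptotic fraction taken as sub-G0 (hypodiploid) peak.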

[13] = target: DNA topoisomerase 2-alpha (Homo sapiens) (UniProt P11388); test: Inhibition of recombinant human topoisomerase 2 alpha-mediated relaxation of supercoiled pBR322 DNA at 50 uM incubated for 30 mins by ethidium bromide staining based agarose gel electrophoresis method relative to control; method in brief: as §1
[14] = target: DNA topoisomerase 2-alpha (Homo sapiens) (UniProt P11388); test: Inhibition of recombinant human topoisomerase 2 alpha-mediated relaxation of supercoiled pBR322 DNA at 100 uM incubated for 30 mins by ethidium bromide staining based agarose gel electrophoresis method relative to control; method in brief: as §1

SMILES | inhibition [1] | GI50 [8] [µM] | GI50 [11] [µM] | GI50 [2] [µM] | other results
Cc1c(-c2ccc(O)cc2)n(CC(=O)O)c2ccccc12 | inactive | > 20 | > 20 | > 20 | –
Cc1ncsc1C(=O)Oc1ccc(-c2[nH]c3ccccc3c2C)cc1 | – | 13 | > 20 | > 20 | –
Cc1c(-c2ccc(O)cc2)[nH]c2ccccc12 | – | > 20 | > 20 | > 20 | –
Cc1c(-c2ccc(O)cc2)n(CCCCOc2ccccc2)c2ccc(O)cc12 | Active | 2 | 4 | 2.9 | –
Cc1c(-c2ccc(OC(=O)c3c[nH]cn3)cc2)[nH]c2ccccc12 | – | > 20 | > 20 | > 20 | –
COc1cc(NS(C)(=O)=O)ccc1Nc1c2ccccc2nc2ccccc12 [AMSACRINE] | – | 0.027 | 0.031 | 0.019 | –
COc1ccc2c(c1)c(C)c(-c1ccc(OC)c(OC)c1)n2CCCCOc1ccccc1 | inactive | 17 | > 20 | 13 | –
Cc1c(-c2ccc(O)cc2)n(CCCCOc2ccccc2)c2ccccc12 | Active | 3.1 | 11 | 3.3 | –
O=c1c(O)c(-c2ccc(O)c(O)c2)oc2cc(O)cc(O)c12 [QUERCETIN] | – | 19.7 | 17.7 | > 20 | –
CCOC(=O)Cn1c(-c2ccc(O)cc2)c(C)c2ccccc21 | inactive | 13 | > 20 | > 20 | –
Cc1c(-c2ccc(O)cc2)[nH]c2ccc(O)cc12 | Active | 11 | 16 | > 20 | inhibition [5]: inactive; inhibition [6]: inactive

More lines, main results first:

inhibition [1] | GI50 [8] [µM] | GI50 [11] [µM] | SMILES | GI50 [2] [µM] | other results
Active | 2.2 | 4.4 | Cc1c(-c2ccc(O)cc2)n(CCCOc2ccccc2)c2ccc(O)cc12 | 2.4 | Activity [3]: 87%; Activity [4]: 42.2%; inhibition [5]: Active; inhibition [6]: Active; Activity [7]: 12.6%; Activity [9]: Dose-dependent effect; Activity [10]: 57.7%; Activity [12]: 30%; inhibition [13]: 100%
Active | 4.7 | 15 | Cc1c(-c2ccc(O)cc2)n(CCOc2ccccc2)c2ccc(O)cc12 | 7.6 | –
Active | 4.3 | 10 | Cc1c(-c2ccc(O)c(O)c2)n(CCCCOc2ccccc2)c2ccc(O)cc12 | 3.4 | –
Active | 2.3 | 7.9 | CCCn1c(-c2ccc(O)cc2)c(C)c2cc(O)ccc21 | 2.9 | –
Active | 7.4 | 18 | Cc1c(-c2ccc(O)c(O)c2)n(CCCOc2ccccc2)c2ccc(O)cc12 | 7.1 | –
inactive | 9 | > 20 | CCCn1c(-c2ccc(O)cc2)c(C)c2ccccc21 | 7.1 | –
inactive | 14 | > 20 | Cc1c(-c2ccc(O)c(O)c2)n(C)c2ccc(O)cc12 | > 20 | –
– | 2.2 | > 20 | Cc1c(-c2ccc(O)c(O)c2)[nH]c2ccc(O)cc12 | > 20 | inhibition [14]: 100%; inhibition [5]: Active; inhibition [6]: Active
Active | 8.4 | > 20 | CCCn1c(-c2ccc(O)c(O)c2)c(C)c2cc(O)ccc21 | > 20 | –
